We go through 13 molecules from ChEMBL document CHEMBL4382219, “Synthesis and Biological Evaluation of Cajaninstilbene Acid and Amorfrutins A and B as Inhibitors of the Pseudomonas aeruginosa Quorum Sensing System” (J Nat Prod, 2018).

The subject of data set [1] is Pseudomonas aeruginosa. Nature of the data set: Anti-biofilm activity against Pseudomonas aeruginosa PAO1 at 50 uM after 24 hrs by crystal violet staining based assay relative to control. In kind it is functional. Summed up:
(§1)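 PAO1 grown overnight in LB, then diluted in ABTGC medium (B-medium with 0.1% MgCl₂, 0.1% CaCl₂, 0.1% FeCl₃, plus 10% A10, 0.2% glucose, 0.2% casamino acids) and mixed with compound. Static 24 h at 37 °C. Wells PBS-washed, MeOH-fixed 20 min, stained 20 min with 0.1% w/v crystal violet, then dissolved in 33% AcOH.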

In data set [2] the test system is Pseudomonas aeruginosa. Nature of the data set: Toxicity in Pseudomonas aeruginosa PAO1 assessed as growth inhibition at 1 to 50 uM after 2 to 16 hrs. Type of data set: organism-based. The following applies: in vivo.
For data set [3], the target named is 3-(3-hydroxydecanoyloxy)decanoate synthase (Pseudomonas aeruginosa (strain ATCC 15692 / PAO1 / 1C / PRS 101 / LMG12228)) (UniProt Q51559). Put plainly: Inhibition of RhlA quorum sensing system in Pseudomonas aeruginosa PAO1 harboring mini-ctx-RhlA-lacZ at 2.5 to 20 uM after 6 hrs by beta-galactosidase reporter gene assay. On the technique in general: Reporter assays use an easily measured gene product as a stand-in for the process of interest.

Data set [4] concerns the target Elastase (Pseudomonas aeruginosa (strain ATCC 15692 / PAO1 / 1C / PRS 101 / LMG12228)) (UniProt P14756). Put plainly: Inhibition of lasB quorum sensing system in Pseudomonas aeruginosa PAO1 harboring mini-ctx-lasB-lacZ at 50 uM in presence of ODdHL by beta-galactosidase reporter gene assay. In outline:
(§2)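 Competition: overnight lasB-lacZ or pqsA-lacZ reporter cultures diluted in ABTGC medium to OD600 0.01. Compound at 50 μM added with ODdHL (lasB) or PQS (pqsA) at final 50, 20, 10 or 0 μM. β-galactosidase measured when OD600 reached 1.0. DMSO control; triplicate.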

Data set [5] has as its system Pseudomonas aeruginosa. Nature of the data set: Toxicity in Pseudomonas aeruginosa PAO1 harboring mini-ctx-lacZ assessed as effect on beta-galactosidase activity at 2.5 to 50 uM beta-galactosidase reporter gene assay. In kind it is organism-based. The note with it: in vivo.
The subject of data set [6] is Pseudomonas aeruginosa. Put plainly: Anti-biofilm activity against Pseudomonas aeruginosa PAO1 at 1 to 50 uM after 24 hrs by crystal violet staining based assay relative to control. In kind it is functional. Summed up:
as §1

For data set [7], the target named is T1, Anthranilate--CoA ligase (Pseudomonas aeruginosa (strain ATCC 15692 / DSM 22644 / CIP 104116 /JCM 14847 / LMG 12228 / 1C / PRS 101 / PAO1)) (UniProt Q9I4X3).
T1 sequence (whole entry): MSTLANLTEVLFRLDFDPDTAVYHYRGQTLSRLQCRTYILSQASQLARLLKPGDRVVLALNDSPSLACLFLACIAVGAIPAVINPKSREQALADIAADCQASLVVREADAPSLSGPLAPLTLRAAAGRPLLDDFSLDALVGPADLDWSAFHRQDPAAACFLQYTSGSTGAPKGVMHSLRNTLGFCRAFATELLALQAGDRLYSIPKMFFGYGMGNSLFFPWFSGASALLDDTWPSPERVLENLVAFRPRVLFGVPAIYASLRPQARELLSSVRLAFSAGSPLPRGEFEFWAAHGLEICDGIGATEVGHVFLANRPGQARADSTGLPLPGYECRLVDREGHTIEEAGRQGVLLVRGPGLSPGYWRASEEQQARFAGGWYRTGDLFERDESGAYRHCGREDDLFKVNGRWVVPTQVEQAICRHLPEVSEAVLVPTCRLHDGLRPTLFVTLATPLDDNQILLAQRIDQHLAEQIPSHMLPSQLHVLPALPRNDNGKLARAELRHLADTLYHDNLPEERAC
Put plainly: Inhibition of pqsA quorum sensing system in Pseudomonas aeruginosa PAO1 harboring mini-ctx-pqsA-lacZ after 24 hrs by beta-galactosidase reporter gene assay.

The target of data set [8] is Elastase (Pseudomonas aeruginosa (strain ATCC 15692 / PAO1 / 1C / PRS 101 / LMG12228)) (UniProt P14756). Put plainly: Inhibition of lasB quorum sensing system in Pseudomonas aeruginosa PAO1 harboring mini-ctx-lasB-lacZ after 6 hrs by beta-galactosidase reporter gene assay.
For data set [9] the target is unchanged. Nature of the data set: Inhibition of lasB quorum sensing system in Pseudomonas aeruginosa PAO1 assessed as reduction in elastase release at 10 uM after 24 hrs relative to control. In outline:
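Elastase: overnight wild-type PAO1 diluted in ABTGC medium to OD600 0.01 and grown 24 h at 37 °C with shaking at 200 rpm. Supernatant elastase measured by a fluorogenic elastase kit. PAO1ΔlasIΔrhlI served as blank; DMSO as control.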

Data set [10] relates to Pseudomonas aeruginosa. Put plainly: Anti-biofilm activity against Pseudomonas aeruginosa PAO1 after 24 hrs by crystal violet staining based assay. In kind it is functional, organism-based. In outline:
as §1

In data set [11] the target is 3-(3-hydroxydecanoyloxy)decanoate synthase (Pseudomonas aeruginosa (strain ATCC 15692 / PAO1 / 1C / PRS 101 / LMG12228)) (UniProt Q51559). Nature of the data set: Inhibition of RhlA quorum sensing system in Pseudomonas aeruginosa PAO1 harboring mini-ctx-RhlA-lacZ at 50 uM after 6 hrs by beta-galactosidase reporter gene assay.
In data set [12] the target is T1, Anthranilate--CoA ligase (Pseudomonas aeruginosa (strain ATCC 15692 / DSM 22644 / CIP 104116 /JCM 14847 / LMG 12228 / 1C / PRS 101 / PAO1)). Nature of the data set: Inhibition of pqsA quorum sensing system in Pseudomonas aeruginosa PAO1 harboring mini-ctx-pqsA-lacZ at 50 uM in presence of PQS by beta-galactosidase reporter gene assay. Summed up: as §2
For data set [13] the target is unchanged. Nature of the data set: Inhibition of pqsA quorum sensing system in Pseudomonas aeruginosa PAO1 assessed as reduction in pyocyanin release at 10 uM after 20 hrs relative to control. In outline:
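Pyocyanin: overnight PAO1 diluted in LB to OD600 0.01; 20 mL cultures shaken at 37 °C for 20 h. Centrifuged at 1500g for 10 min; supernatant absorbance read at 695 nm. PAO1ΔlasIΔrhlI served as blank; DMSO as control.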

Data set [14] has as its target 3-(3-hydroxydecanoyloxy)decanoate synthase (Pseudomonas aeruginosa (strain ATCC 15692 / PAO1 / 1C / PRS 101 / LMG12228)) (UniProt Q51559). Nature of the data set: Inhibition of RhlA quorum sensing system in Pseudomonas aeruginosa PAO1 assessed as reduction in rhamnolipid production at 10 to 50 uM after 20 hrs. Summed up:
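Rhamnolipid by orcinol method: overnight PAO1 diluted in phosphate minimal medium with 0.6% glycerol, 5 mL cultures shaken at 37 °C for 20 h with compound at various concentrations; DMSO control. Cultures centrifuged 12000g, 4 °C, 5 min; orcinol reaction at 80 °C for 30 min. A421 divided by final OD600.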

Molecules are shown by their SMILES. The source made the active and inactive calls. The rule behind the calls is not given here.

Chain of Elastase (Pseudomonas aeruginosa (strain ATCC 15692 / PAO1 / 1C / PRS 101 / LMG12228)) (P14756 198-498 limits assumed): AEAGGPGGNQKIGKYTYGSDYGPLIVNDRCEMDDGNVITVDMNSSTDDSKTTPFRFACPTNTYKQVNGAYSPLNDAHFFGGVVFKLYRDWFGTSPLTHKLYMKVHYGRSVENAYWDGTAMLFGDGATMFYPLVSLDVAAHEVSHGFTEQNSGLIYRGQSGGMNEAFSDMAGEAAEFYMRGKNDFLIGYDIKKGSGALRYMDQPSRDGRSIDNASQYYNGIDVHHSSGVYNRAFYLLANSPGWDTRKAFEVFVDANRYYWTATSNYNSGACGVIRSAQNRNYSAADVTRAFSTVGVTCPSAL

For the molecule `COc1cc(/C=C/c2ccccc2)c(C=O)c(O)c1CC=C(C)C`, the Activity in the data set on Pseudomonas aeruginosa [1] turned out to be 42.4%.
For the molecule `COc1cc(/C=C/c2ccccc2)c(C=O)c(OCC=C(C)C)c1`, the Activity in the data set with Pseudomonas aeruginosa [1] is -14.3%.
With `COc1cc(/C=C/c2ccccc2)c(C(=O)O)c(O)c1CC=C(C)C`, the Activity with Pseudomonas aeruginosa [1] is given as -41%.
Still for that read-out and setting: then `COc1cc(CCc2ccccc2)c(C=O)c(O)c1C/C=C(\C)CCC=C(C)C`, with 53.1%.
Turning to `COc1cc(CCc2ccccc2)c(C(=O)O)c(O)c1C/C=C(\C)CCC=C(C)C`, in the data set on Pseudomonas aeruginosa [2], the “growth inhibition (GI)” value is recorded as “Non-Toxic”. The inhibition entry in data set [3], in [4], in data set [12] and in data set [14] was “inactive” throughout. The Activity result with Pseudomonas aeruginosa [5] is “Non-Toxic”; with Pseudomonas aeruginosa [6], 20 - 50%; in the data set with Pseudomonas aeruginosa [10] it was “Dose-dependent effect”; in the data set with Pseudomonas aeruginosa [1], 50.3%. Further, the inhibition (in general, how much of the control response was suppressed) in data set [7] was “Dose-dependent effect”; in data set [8], “Dose-dependent effect”; in data set [9] it was 50%; in [13], 50%. Further, in data set [11], the inhibition result was “Active”.
Regarding `COc1cc(CCc2ccccc2)c(C=O)c(O)c1CC=C(C)C`, in the data set with Pseudomonas aeruginosa [1], the Activity is 26.9%.
As to `COc1cc(CCc2ccccc2)c(C(=O)O)c(OC(C)=O)c1CC=C(C)C`, the Activity with Pseudomonas aeruginosa [1] is listed as 36.9%.
Same read-out and setting: then `COc1cc(CCc2ccccc2)c(C=O)c(OC(C)=O)c1CC=C(C)C`, with -32.1%; and `COc1cc(CCc2ccccc2)c(C=O)c(OC(C)=O)c1C/C=C(\C)CCC=C(C)C`, with 24.7%.
`COc1cc(/C=C/c2ccccc2)c(C(=O)O)c(OC(C)=O)c1CC=C(C)C`: in the data set on Pseudomonas aeruginosa [1], the Activity was -24.4%.
As to `COc1cc(CCc2ccccc2)c(C(=O)O)c(O)c1CC=C(C)C` [AMORFRUTIN A], the Activity in the data set on Pseudomonas aeruginosa [1] is -31.3%.
Same read-out and setting: to `COc1cc(CCc2ccccc2)c(C(=O)O)c(OC(C)=O)c1C/C=C(\C)CCC=C(C)C` belongs -32.9%; to `COc1cc(/C=C/c2ccccc2)c(C=O)c(OC(C)=O)c1CC=C(C)C`, -12.5%.
